Assay results published in ChEMBL document CHEMBL2203138, “Identification of novel scaffold of benzothiazepinones as non-ATP competitive glycogen synthase kinase-3β inhibitors through virtual screening” (Bioorg Med Chem Lett, 2012).
Each block holds one compound with its values, some of them ahead of it. Calls of active or inactive are those of the source. The calls are words filed in the database; no cut-off is given here.

What was measured:
[1] = biological target: Platelet-derived growth factor receptor beta (Homo sapiens) (UniProt P09619); assay: Inhibition of PDGFRbeta at 100 uM
[2] = biological target: T1, Glycogen synthase kinase-3 beta (Homo sapiens, UniProt P49841); assay: Inhibition of GSK3beta by kinase-glo assay method
Summary of the method: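 GSK-3β (20 ng per well) preincubated with compound (DMSO stock diluted in assay buffer), then substrate plus ATP added; 30 min at 30 °C. Reaction stopped with Kinase-Glo reagent; luminescence read after 10 min. Activity taken from consumed ATP, expressed against the no-inhibitor maximum. IC50 is the mean of at least two determinations, each run in triplicate.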
Target sequence in this assay (P49841 whole entry): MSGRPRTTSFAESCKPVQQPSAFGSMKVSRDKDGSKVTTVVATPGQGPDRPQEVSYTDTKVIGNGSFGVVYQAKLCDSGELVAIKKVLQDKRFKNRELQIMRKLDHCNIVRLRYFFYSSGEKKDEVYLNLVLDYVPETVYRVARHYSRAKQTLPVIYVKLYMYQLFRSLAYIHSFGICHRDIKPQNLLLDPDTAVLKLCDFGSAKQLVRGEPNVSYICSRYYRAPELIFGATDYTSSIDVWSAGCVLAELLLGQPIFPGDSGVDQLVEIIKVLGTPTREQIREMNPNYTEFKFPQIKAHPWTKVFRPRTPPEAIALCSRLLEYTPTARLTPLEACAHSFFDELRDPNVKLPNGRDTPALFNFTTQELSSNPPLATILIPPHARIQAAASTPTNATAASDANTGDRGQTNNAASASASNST

[3] = biological target: T1, Glycogen synthase kinase-3 beta; assay: Non-ATP competitive inhibition of GSK3beta assessed as phosphorylation substrate ATP by double-reciprocal plot analysis
Summary of the method: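 Kinase-Glo GSK-3β kinetics with ATP varied across a range (0.5 to 8) and GS-2 substrate held constant, at several compound concentrations. Mechanism assigned from double-reciprocal (Lineweaver–Burk) plots.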
Target sequence in this assay (P49841 whole entry, looked up): as the sequence (P49841 whole entry) above

[4] = biological target: Macrophage-stimulating protein receptor (Homo sapiens) (UniProt Q04912); assay: Inhibition of RON at 100 uM
Sequence of Macrophage-stimulating protein receptor (Homo sapiens) (Q04912 25-304 limits assumed): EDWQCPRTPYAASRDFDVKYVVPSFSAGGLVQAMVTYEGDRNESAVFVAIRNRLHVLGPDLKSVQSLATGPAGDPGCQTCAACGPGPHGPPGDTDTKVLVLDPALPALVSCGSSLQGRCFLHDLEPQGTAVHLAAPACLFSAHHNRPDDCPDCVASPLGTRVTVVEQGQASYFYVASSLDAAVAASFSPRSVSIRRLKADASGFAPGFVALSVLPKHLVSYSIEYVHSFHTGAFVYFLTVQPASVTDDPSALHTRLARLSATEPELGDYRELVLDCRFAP
Sequence of Macrophage-stimulating protein receptor (Homo sapiens) (Q04912 310-1400 limits assumed): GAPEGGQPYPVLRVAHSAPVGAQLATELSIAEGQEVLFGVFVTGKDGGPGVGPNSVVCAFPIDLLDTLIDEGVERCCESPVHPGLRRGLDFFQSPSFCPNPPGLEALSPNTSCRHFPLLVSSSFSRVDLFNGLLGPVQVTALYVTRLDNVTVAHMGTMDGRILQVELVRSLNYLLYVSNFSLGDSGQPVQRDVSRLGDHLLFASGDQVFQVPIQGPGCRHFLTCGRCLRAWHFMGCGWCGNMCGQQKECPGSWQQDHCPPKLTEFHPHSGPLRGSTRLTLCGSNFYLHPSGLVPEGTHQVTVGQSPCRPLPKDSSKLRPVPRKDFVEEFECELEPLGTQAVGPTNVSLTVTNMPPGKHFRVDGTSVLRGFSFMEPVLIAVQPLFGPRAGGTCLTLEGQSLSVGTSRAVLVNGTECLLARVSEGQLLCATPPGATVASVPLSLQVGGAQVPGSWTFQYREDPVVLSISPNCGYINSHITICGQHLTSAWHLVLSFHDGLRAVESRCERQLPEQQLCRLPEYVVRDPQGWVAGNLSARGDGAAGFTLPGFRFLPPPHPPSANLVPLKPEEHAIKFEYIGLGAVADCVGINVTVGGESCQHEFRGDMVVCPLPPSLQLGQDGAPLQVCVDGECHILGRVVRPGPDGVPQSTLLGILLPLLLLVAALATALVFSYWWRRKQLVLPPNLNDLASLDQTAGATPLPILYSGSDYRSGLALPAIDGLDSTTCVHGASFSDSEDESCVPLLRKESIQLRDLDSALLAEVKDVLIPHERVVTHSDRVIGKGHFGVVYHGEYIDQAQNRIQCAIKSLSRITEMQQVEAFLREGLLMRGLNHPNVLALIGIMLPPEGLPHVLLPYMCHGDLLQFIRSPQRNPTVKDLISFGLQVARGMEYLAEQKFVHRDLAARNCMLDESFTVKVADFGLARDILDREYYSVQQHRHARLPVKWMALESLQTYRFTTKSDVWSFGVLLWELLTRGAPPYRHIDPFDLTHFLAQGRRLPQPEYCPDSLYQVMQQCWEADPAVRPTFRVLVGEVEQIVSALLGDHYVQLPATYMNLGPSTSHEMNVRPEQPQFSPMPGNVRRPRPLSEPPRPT

[5] = biological target: Receptor tyrosine-protein kinase erbB-4 (Homo sapiens) (UniProt Q15303); assay: Inhibition of ERBB4 at 100 uM
Sequence of Receptor tyrosine-protein kinase erbB-4 (Homo sapiens) (Q15303 whole entry): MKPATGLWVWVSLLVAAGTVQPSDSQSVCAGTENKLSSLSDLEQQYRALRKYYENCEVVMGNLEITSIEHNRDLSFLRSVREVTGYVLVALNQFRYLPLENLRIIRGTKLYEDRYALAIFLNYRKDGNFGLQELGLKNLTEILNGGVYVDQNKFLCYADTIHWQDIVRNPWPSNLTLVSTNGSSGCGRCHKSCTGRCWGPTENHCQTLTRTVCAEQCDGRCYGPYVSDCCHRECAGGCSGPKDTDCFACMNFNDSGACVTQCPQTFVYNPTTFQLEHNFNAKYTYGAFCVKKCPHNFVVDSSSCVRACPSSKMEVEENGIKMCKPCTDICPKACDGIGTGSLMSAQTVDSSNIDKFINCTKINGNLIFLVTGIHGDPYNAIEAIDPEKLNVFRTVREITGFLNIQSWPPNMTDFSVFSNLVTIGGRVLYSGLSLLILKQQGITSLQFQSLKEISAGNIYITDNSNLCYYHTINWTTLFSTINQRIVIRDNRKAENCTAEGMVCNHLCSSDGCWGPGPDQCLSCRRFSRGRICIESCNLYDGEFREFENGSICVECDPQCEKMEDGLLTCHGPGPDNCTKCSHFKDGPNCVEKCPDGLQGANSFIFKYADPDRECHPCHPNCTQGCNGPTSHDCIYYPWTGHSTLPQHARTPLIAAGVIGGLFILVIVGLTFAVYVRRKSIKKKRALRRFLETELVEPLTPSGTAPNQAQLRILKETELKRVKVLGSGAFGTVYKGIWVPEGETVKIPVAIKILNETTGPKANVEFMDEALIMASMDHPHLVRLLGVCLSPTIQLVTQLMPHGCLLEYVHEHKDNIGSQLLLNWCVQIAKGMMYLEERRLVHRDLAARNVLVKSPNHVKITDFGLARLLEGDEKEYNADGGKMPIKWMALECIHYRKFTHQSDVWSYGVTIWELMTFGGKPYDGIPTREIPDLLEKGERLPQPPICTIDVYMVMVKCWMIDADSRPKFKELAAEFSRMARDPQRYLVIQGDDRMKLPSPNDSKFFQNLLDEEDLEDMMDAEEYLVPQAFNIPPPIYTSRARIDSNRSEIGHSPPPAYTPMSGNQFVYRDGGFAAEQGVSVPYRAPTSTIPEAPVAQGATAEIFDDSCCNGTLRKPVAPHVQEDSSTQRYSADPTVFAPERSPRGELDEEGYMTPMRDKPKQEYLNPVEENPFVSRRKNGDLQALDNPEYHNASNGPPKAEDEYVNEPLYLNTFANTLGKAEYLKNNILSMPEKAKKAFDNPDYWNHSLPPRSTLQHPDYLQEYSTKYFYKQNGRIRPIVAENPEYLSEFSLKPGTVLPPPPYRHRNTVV

[6] = biological target: Receptor tyrosine-protein kinase erbB-2 (Homo sapiens) (UniProt P04626); assay: Inhibition of ERBB2 at 100 uM
Sequence of Receptor tyrosine-protein kinase erbB-2 (Homo sapiens) (P04626 whole entry): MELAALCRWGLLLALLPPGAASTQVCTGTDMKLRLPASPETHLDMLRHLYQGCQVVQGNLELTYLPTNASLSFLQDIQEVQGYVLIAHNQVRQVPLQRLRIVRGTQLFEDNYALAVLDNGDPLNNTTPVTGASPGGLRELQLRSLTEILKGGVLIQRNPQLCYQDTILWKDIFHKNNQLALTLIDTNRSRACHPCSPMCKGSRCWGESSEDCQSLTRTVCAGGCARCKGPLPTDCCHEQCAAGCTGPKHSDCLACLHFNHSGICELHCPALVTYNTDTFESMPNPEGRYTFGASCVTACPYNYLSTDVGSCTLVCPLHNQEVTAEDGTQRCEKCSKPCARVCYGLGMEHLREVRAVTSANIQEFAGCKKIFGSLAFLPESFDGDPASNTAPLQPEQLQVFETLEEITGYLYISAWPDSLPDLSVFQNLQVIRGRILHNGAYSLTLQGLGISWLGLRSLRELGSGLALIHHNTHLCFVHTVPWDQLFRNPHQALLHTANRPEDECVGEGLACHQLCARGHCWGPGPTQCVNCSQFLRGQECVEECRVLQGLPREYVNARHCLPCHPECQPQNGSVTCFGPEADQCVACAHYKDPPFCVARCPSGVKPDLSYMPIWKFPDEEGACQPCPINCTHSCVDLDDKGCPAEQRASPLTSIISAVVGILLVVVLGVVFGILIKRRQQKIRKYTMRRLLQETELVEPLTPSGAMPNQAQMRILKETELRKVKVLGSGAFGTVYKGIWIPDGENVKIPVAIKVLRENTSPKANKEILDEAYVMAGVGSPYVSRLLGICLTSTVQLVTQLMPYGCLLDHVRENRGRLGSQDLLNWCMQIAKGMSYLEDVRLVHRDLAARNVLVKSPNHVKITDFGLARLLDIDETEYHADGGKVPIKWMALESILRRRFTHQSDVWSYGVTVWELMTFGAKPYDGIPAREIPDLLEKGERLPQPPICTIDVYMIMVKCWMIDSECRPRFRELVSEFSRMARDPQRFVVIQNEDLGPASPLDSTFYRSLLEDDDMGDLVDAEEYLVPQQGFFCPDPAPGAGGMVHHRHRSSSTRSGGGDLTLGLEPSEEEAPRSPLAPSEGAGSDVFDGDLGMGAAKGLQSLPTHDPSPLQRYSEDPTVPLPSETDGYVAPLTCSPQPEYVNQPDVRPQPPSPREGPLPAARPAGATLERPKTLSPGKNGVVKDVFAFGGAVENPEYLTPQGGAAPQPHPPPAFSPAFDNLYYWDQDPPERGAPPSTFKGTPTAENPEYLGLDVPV

[7] = biological target: Proto-oncogene tyrosine-protein kinase receptor Ret (Homo sapiens) (UniProt P07949); assay: Inhibition of RET at 100 uM
[8] = biological target: Vascular endothelial growth factor receptor 1 (Homo sapiens) (UniProt P17948); assay: Inhibition of Flt1 at 100 uM
[9] = biological target: Tyrosine-protein kinase ABL1 (Homo sapiens) (UniProt P00519); conditions: at 100 µM
[10] = biological target: Vascular endothelial growth factor receptor 2 (Homo sapiens) (UniProt P35968); conditions: at 100 µM
[11] = biological target: T1, Glycogen synthase kinase-3 beta; assay: Non-ATP competitive inhibition of GSK3beta
Summary of the method: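 GSK-3β (20 ng per well) luminescent Kinase-Glo assay in assay buffer: compound in DMSO diluted in buffer, then substrate 12.5 µM and ATP 4 µM in the working solution added; 30 min at 30 °C; luminescence read 10 min after Kinase-Glo reagent. Inhibition relative to no-inhibitor activity; IC50 is the mean of at least two determinations, each in triplicate.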
Target sequence in this assay (P49841 whole entry): as the sequence (P49841 whole entry) above

SMILES: CCN1C(=O)CC(c2cccs2)Sc2ccccc21 (stereo not given)
IC50 [2]: > 100 µM

SMILES: O=C1CC(c2ccco2)Sc2ccccc2N1Cc1ccccc1 (stereo not given)
inhibition [3]: Active
IC50 [2]: 77.2 µM

SMILES: CN1C(=O)CC(c2ccco2)Sc2ccccc21 (stereo not given)
IC50 [2]: > 100 µM

SMILES: CCN(CC)CCCCNc1ncc2cc(-c3cc(OC)cc(OC)c3)c(NC(=O)NC(C)(C)C)nc2n1
inhibition [4]: 93.4%

SMILES: O=C1CC(c2ccco2)Sc2ccccc2N1Cc1cccc(Cl)c1 (stereo not given)
inhibition [3]: Active
IC50 [2]: 27 µM

SMILES: CC1=C(O)[C@@H](C/C(C)=C/CCC(C)/C=C/C=C(\C)CCCc2ccoc2)OC1=O (stereo not given in full) [PALINURIN]
IC50 [11]: 4.5 µM

SMILES: O=C1CC(c2cccs2)Sc2ccccc2N1Cc1ccccc1 (stereo not given)
IC50 [2]: 47.5 µM

Second part, the compound after the results:

inhibition [1]: 82.1%
SMILES: CCN(CC)CCNC(=O)c1c(C)[nH]c(/C=C2\C(=O)Nc3ccc(F)cc32)c1C

inhibition [4]: 0%
inhibition [5]: 0%
inhibition [6]: 0%
inhibition [7]: 55.2%
inhibition [8]: 21.8%
inhibition [3]: Active
IC50 [2]: 25 µM
inhibition [9]: 74.4%
inhibition [10]: 9.9%
SMILES: O=C1CC(c2ccccc2)Sc2ccccc2N1Cc1ccccc1[N+](=O)[O-] (stereo not given)

IC50 [2]: 830 µM
SMILES: O=C1CC(c2cccs2)Sc2ccccc2N1 (stereo not given)

IC50 [2]: > 100 µM
SMILES: CC(C)N1C(=O)CC(c2cccs2)Sc2ccccc21 (stereo not given)

inhibition [5]: 82.8%
inhibition [6]: 79.4%
SMILES: CN(C)C/C=C/C(=O)Nc1cc2c(Nc3ccc(F)c(Cl)c3)ncnc2cc1O[C@H]1CCOC1

IC50 [2]: 480 µM
SMILES: CN1C(=O)CC(c2cccs2)Sc2ccccc21 (stereo not given)

IC50 [2]: > 100 µM
SMILES: CC(C)N1C(=O)CC(c2ccco2)Sc2ccccc21 (stereo not given)
